Assay results as given in ChEMBL document CHEMBL1125019 (J Med Chem, 1990).

Tests used:
D(1A) dopamine receptor = D(1A) dopamine receptor (Rattus norvegicus, UniProt P18901); experiment: Binding affinity against Dopamine receptor D1 from rat brain corpus striatum membrane
In short: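 Four to six concentrations of each test agent. IC50 ± SEM obtained by computer-assisted curve fitting; Ki derived from IC50 using the Kd and ligand concentration.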

D(2) dopamine receptor = D(2) dopamine receptor (Rattus norvegicus, UniProt P61169); experiment: Binding affinity against Dopamine receptor D2 from rat brain corpus striatum membrane
Chain of D(2) dopamine receptor (P61169 whole entry): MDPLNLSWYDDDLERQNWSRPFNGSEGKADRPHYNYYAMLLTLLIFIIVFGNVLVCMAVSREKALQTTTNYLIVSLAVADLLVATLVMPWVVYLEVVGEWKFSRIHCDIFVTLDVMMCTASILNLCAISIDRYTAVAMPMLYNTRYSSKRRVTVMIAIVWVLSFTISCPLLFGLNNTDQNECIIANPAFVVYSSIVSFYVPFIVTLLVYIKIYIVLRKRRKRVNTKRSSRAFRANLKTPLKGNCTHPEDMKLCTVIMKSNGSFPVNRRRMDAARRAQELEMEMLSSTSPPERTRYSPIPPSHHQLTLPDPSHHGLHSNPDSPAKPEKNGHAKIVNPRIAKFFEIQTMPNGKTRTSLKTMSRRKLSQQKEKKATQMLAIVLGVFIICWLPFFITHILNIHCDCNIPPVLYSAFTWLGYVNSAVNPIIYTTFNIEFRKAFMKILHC

Chain of D(1A) dopamine receptor (P18901 whole entry): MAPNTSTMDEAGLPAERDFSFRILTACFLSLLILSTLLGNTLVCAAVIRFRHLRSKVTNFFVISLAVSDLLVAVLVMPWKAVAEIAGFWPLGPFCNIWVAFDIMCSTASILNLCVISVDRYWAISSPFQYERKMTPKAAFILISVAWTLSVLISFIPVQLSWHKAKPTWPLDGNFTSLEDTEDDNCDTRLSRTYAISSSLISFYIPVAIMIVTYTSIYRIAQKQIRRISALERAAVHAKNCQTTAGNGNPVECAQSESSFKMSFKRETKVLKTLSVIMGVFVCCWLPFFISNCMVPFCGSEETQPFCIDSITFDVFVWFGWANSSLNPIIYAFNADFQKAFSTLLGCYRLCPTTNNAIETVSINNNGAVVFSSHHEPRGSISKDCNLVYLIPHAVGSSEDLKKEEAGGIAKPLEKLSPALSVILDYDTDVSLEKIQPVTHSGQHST

SMILES	IC50 (D(1A) dopamine receptor)	IC50 (D(2) dopamine receptor)
CCCN1CCc2cc(F)cc3c2[C@H]1Cc1ccc2c(c1-3)OCO2	3100 nM	97.6 nM
CCCN1CCc2cc(OC)cc3c2[C@H]1Cc1ccc(O)c(O)c1-3	3340 nM	1.02 nM
CCCN1CCc2cc(N)cc3c2[C@H]1Cc1ccc2c(c1-3)OCO2	> 10000 nM	704 nM
CCCN1CCc2cc(Br)cc3c2[C@H]1Cc1ccc(O)c(O)c1-3	970 nM	0.89 nM
CCCN1CCc2cc(O)cc3c2[C@H]1Cc1ccc(O)c(O)c1-3	1720 nM	0.32 nM
CCCN1CCc2cc(F)cc3c2[C@H]1Cc1ccc(O)c(O)c1-3	1300 nM	0.071 nM
CCCN1CCc2cc(N)cc3c2[C@H]1Cc1ccc(O)c(O)c1-3	> 10000 nM	5.5 nM
